How the values were obtained:
[1] = Inhibition of recombinant UAE (unknown origin) in presence of ATP at Km concentration by HTRF assay; set-up: species or system Homo sapiens
SUMO-activating enzyme [2] = target: T1, SUMO-activating enzyme (Homo sapiens, UniProt Q9UBT2); experiment: Inhibition of SAE in human HCT116 cells assessed as reduction in redistribution of SUMO2/3 proteins from nucleus to cytosol incubated for 4 hrs by immunofluorescence assay; type: cell-based, HCT-116
Summary of the method: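 HCT-116 cells exposed to compound across a concentration range for 4 h, then stained with anti-SUMO2/3 monoclonal antibody. Automated imaging scored the nuclear (inner) to cytoplasmic (outer) SUMO2/3 ratio. IC50 taken from the dose response.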

NEDD8 activating enzyme = target: T2, NEDD8 activating enzyme (Homo sapiens, UniProt Q8TBC4); experiment: Inhibition of recombinant NAE (unknown origin) in presence of ATP at Km concentration by HTRF assay; type: protein-complex assay
T2 sequence (Q8TBC4 whole entry): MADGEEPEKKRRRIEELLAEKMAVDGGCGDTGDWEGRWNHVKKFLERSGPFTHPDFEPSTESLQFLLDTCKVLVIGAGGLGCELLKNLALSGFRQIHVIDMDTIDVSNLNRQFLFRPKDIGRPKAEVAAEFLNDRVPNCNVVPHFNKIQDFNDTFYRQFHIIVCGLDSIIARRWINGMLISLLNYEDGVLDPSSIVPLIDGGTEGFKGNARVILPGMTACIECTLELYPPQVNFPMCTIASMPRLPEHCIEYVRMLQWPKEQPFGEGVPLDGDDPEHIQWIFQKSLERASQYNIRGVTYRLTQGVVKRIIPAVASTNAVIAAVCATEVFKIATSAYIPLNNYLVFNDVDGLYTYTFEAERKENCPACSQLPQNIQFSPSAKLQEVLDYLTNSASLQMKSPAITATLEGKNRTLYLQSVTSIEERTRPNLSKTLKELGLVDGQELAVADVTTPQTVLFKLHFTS
T2 sequence (Q13564 whole entry): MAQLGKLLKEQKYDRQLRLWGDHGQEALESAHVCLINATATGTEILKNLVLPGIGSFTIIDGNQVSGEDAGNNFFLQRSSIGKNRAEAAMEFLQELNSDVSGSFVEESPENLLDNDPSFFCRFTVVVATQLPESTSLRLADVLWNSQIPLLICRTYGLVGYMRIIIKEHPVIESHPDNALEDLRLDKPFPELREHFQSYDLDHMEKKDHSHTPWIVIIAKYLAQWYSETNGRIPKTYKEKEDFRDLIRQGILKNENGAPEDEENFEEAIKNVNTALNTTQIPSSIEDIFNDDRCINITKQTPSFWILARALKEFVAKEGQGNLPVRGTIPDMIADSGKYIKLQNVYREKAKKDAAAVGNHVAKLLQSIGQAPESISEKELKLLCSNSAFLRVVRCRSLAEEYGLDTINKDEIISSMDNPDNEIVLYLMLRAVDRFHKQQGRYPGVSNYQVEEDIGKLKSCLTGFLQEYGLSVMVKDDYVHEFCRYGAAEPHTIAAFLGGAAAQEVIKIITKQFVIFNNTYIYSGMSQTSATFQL

SUMO-activating enzyme [3] = target: T1, SUMO-activating enzyme; experiment: Inhibition of recombinant SAE (unknown origin) assessed as reduction in transfer of SUMO1 to UBC9 using SUMO1 as a substrate in presence of ATP at Km concentration by HTRF assay; type: protein-complex assay
Summary of the method: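 HTRF transthiolation assay measuring transfer of SUMO1 to UBC9, the E2 for SAE.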

SUMO-activating enzyme [4] = target: T1, SUMO-activating enzyme; experiment: Inhibition of SAE in human HCT116 cells assessed as redistribution of SUMO2/3 proteins from nucleus to cytosol preincubated for 2 hrs followed by compound washout and measured immediately by immunofluorescence assay; type: cell-based, HCT-116
Summary of the method: (§1)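 Washout format of the SUMO2/3 immunofluorescence assay in HCT116 cells. Cells were exposed to a range of concentrations for 2 h, then washed free of compound.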

SUMO-activating enzyme [5] = target: T1, SUMO-activating enzyme; experiment: Inhibition of SAE in human HCT116 cells assessed as redistribution of SUMO2/3 proteins from nucleus to cytosol preincubated for 2 hrs followed by compound washout and measured after 8 hrs by immunofluorescence assay; type: cell-based, HCT-116; summary of the method: as §1

T1 sequence (Q9UBE0 whole entry): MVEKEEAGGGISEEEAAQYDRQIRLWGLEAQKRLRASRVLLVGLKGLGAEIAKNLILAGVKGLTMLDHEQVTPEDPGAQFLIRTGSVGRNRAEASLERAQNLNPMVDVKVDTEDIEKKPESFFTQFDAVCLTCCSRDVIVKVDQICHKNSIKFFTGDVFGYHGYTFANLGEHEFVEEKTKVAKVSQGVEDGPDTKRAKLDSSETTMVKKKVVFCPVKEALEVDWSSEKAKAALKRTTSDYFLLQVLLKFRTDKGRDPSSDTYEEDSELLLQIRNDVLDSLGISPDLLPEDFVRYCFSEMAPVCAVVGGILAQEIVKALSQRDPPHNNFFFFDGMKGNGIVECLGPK
T1 sequence (Q9UBT2 whole entry): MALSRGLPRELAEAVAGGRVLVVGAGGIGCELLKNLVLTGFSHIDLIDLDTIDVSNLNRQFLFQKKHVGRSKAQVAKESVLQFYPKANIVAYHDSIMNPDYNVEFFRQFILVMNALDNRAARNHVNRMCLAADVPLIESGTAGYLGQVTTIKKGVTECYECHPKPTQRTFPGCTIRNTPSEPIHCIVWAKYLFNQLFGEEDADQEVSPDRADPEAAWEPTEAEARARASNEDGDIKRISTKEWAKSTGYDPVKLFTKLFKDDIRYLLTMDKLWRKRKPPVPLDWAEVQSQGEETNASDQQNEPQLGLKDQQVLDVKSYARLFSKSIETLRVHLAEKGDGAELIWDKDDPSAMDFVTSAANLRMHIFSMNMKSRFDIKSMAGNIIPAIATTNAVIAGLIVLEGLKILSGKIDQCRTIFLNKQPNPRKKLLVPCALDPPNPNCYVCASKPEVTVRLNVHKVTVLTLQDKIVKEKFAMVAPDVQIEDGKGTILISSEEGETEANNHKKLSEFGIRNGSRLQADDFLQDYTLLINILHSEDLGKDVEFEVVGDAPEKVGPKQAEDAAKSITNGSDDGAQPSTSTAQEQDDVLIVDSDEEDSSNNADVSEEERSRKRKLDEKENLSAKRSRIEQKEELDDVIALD

IC50 [1] [nM] | IC50 (NEDD8 activating enzyme) [nM] | Compound | IC50 (SUMO-activating enzyme [2]) [nM] | IC50 (SUMO-activating enzyme [3]) [nM] | IC50 (SUMO-activating enzyme [4]) [nM] | IC50 (SUMO-activating enzyme [5]) [nM]
492 | 688 | NS(=O)(=O)OC[C@H]1C[C@@H](Nc2ncncc2C(=O)c2ccn(Cc3ccccc3)n2)[C@@H](F)[C@@H]1O | 260 | 2.3 | – | –
> 1000 | 507 | Cc1sc(C(=O)c2cncnc2N[C@@H]2C[C@H](COS(N)(=O)=O)[C@@H](O)C2)cc1C1OCCc2cccnc21 (some centres not stated) | – | 0.2 | 19 | 64
> 1000 | 122 | NS(=O)(=O)OC[C@H]1C[C@@H](Nc2ncncc2C(=O)c2cnn(Cc3ccccc3)c2)C[C@@H]1O | 2940 | 6.3 | – | –
> 1000 | 478 | NS(=O)(=O)OC[C@H]1C[C@@H](Nc2ncncc2C(=O)c2ccn(Cc3cccc(Cl)n3)n2)C[C@@H]1O | 66 | 1 | – | –
> 1000 | > 1000 | NS(=O)(=O)OC[C@H]1C[C@@H](Nc2ncncc2C(=O)c2cc(C3OCc4ccc(Cl)cc43)c(Cl)s2)C[C@@H]1O (some centres not stated) | 163 | 3 | – | –
468 | 32 | NS(=O)(=O)OC[C@H]1C[C@@H](Nc2ncncc2C(=O)c2ccn(-c3ccccc3)n2)C[C@@H]1O | > 1000 | 67 | – | –
> 1000 | > 1000 | N#Cc1sc(C(=O)c2cncnc2N[C@@H]2C[C@H](COS(N)(=O)=O)[C@@H](O)C2)cc1Cc1cccc(Cl)c1 | 6260 | 19 | – | –
> 1000 | 64 | NS(=O)(=O)OC[C@H]1C[C@@H](Nc2ncncc2C(=O)c2cc(Cc3cccc(Cl)c3)cs2)C[C@@H]1O | – | – | – | –
> 1000 | 956 | CNC(c1cccc(Cl)c1)c1csc(C(=O)c2cncnc2N[C@@H]2C[C@H](COS(N)(=O)=O)[C@@H](O)C2)c1 (some centres not stated) | 436 | 3.7 | – | –
> 1000 | 242 | NS(=O)(=O)OC[C@H]1C[C@@H](Nc2ncncc2C(=O)c2ccn(Cc3cccc(Cl)c3)n2)C[C@@H]1O | 20 | 0.7 | – | –
> 1000 | 334 | NS(=O)(=O)OC[C@H]1C[C@@H](Nc2ncncc2C(=O)c2ccn(Cc3ccccc3)n2)[C@H](F)[C@@H]1O | 517 | 3.8 | – | –
> 1000 | > 1000 | CN1CCc2ccc(Cl)cc2C1c1csc(C(=O)c2cncnc2N[C@@H]2C[C@H](COS(N)(=O)=O)[C@@H](O)C2)c1 (some centres not stated) | 638 | 2.5 | – | –
> 1000 | > 1000 | CN(C)C(c1cccc(Cl)c1)c1csc(C(=O)c2cncnc2N[C@@H]2C[C@H](COS(N)(=O)=O)[C@@H](O)C2)c1 (some centres not stated) | 4170 | 25 | – | –
> 1000 | 267 | NS(=O)(=O)OC[C@H]1C[C@@H](Nc2ncncc2C(=O)c2ccc(Cc3cccc(Br)c3)o2)C[C@@H]1O | – | – | – | –
> 1000 | 806 | NS(=O)(=O)OC[C@@H]1C[C@@H](Nc2ncncc2C(=O)c2ccn(Cc3ccccc3)n2)C[C@@H]1O | > 1000 | 22 | – | –
> 1000 | 10 | NS(=O)(=O)OC[C@H]1C[C@@H](Nc2ncncc2C(=O)c2ccn(Cc3cccc(Br)c3)c2)C[C@@H]1O | 14 | 0.6 | – | –

More lines, now with the values behind:

Compound | IC50 [1] [nM] | IC50 (NEDD8 activating enzyme) [nM] | IC50 (SUMO-activating enzyme [2]) [nM] | IC50 (SUMO-activating enzyme [3]) [nM] | IC50 (SUMO-activating enzyme [4]) [nM] | IC50 (SUMO-activating enzyme [5]) [nM]
NS(=O)(=O)OC[C@H]1C[C@@H](Nc2ncncc2C(=O)c2cc(C3OCCc4c(Cl)cccc43)cs2)C[C@@H]1O (some centres not stated) | > 1000 | 265 | 76 | 1.7 | – | –
NS(=O)(=O)OC[C@H]1C[C@@H](Nc2ncncc2C(=O)c2ccn(CC3CCCCC3)n2)C[C@@H]1O | > 1000 | 276 | 1610 | 8.2 | – | –
Cc1sc(C(=O)c2cncnc2N[C@@H]2C[C@H](COS(N)(=O)=O)[C@@H](O)C2)cc1C1OCCc2ccc(Cl)cc21 (stereo in doubt; 47) | – | 87 | 3880 | 11 | – | –
NC(c1cccc(Cl)c1)c1csc(C(=O)c2cncnc2N[C@@H]2C[C@H](COS(N)(=O)=O)[C@@H](O)C2)c1 (stereo in doubt; 32) | > 1000 | 328 | 1030 | 1.5 | – | –
Cc1cccc(Cn2ccc(C(=O)c3cncnc3N[C@@H]3C[C@H](COS(N)(=O)=O)[C@@H](O)C3)n2)c1 | > 1000 | 308 | 29 | 1.7 | – | –
NS(=O)(=O)OC[C@H]1C[C@@H](Nc2ncncc2C(=O)c2cc(Cc3cccc(Br)c3)cs2)C[C@@H]1O | > 1000 | 91 | – | – | – | –
NS(=O)(=O)OC[C@H]1C[C@@H](Nc2ncncc2C(=O)c2ccn(Cc3ccccc3Cl)n2)C[C@@H]1O | > 1000 | 215 | 332 | 3.2 | – | –
NS(=O)(=O)OC[C@H]1C[C@@H](Nc2ncncc2C(=O)c2ccn(Cc3ccccc3)c2)C[C@@H]1O | > 1000 | 23 | 30 | 1.7 | – | –
NS(=O)(=O)OC[C@H]1C[C@@H](Nc2ncncc2C(=O)c2ccn(Cc3cccc(OC(F)(F)F)c3)n2)C[C@@H]1O | > 1000 | > 1000 | 78 | 2.1 | – | –
NS(=O)(=O)OC[C@H]1C[C@@H](Nc2ncncc2C(=O)c2cc(C3NCc4ccc(Cl)cc43)cs2)C[C@@H]1O (some centres not stated) | > 1000 | > 1000 | 312 | 1.6 | – | –
NS(=O)(=O)OC[C@H]1C[C@@H](Nc2ncncc2C(=O)c2csc(Cc3cccc(Br)c3)c2)C[C@@H]1O | > 1000 | 523 | 4930 | 18 | – | –
NS(=O)(=O)OC[C@H]1C[C@@H](Nc2ncncc2C(=O)c2ccn(Cc3ccccc3)n2)C(F)(F)[C@@H]1O | > 1000 | > 1000 | 249 | 3.9 | – | –
NS(=O)(=O)OC[C@H]1C[C@@H](Nc2ncncc2C(=O)c2ccn(Cc3ccc(Cl)s3)n2)C[C@@H]1O | > 1000 | 353 | 228 | 2 | – | –
C#Cc1cccc(Cn2ccc(C(=O)c3cncnc3N[C@@H]3C[C@H](COS(N)(=O)=O)[C@@H](O)C3)n2)c1 | > 1000 | 304 | 22 | 1.1 | – | –
Cc1sc(C(=O)c2cncnc2N[C@@H]2C[C@H](COS(N)(=O)=O)[C@@H](O)C2)cc1[C@H]1NCCc2ccc(Cl)cc21 | > 1000 | 554 | 399 | 30 | – | –
NS(=O)(=O)OC[C@H]1C[C@@H](Nc2ncncc2C(=O)c2ccn(Cc3cccc(Br)n3)n2)C[C@@H]1O | > 1000 | 581 | 49 | 0.7 | – | –
NS(=O)(=O)OC[C@H]1C[C@@H](Nc2ncncc2C(=O)c2ccn(Cc3ccc(Cl)cc3)n2)C[C@@H]1O | > 1000 | > 1000 | 1880 | 5.1 | – | –
NS(=O)(=O)OC[C@H]1C[C@@H](Nc2ncncc2C(=O)c2ccn(Cc3ccccc3)n2)[C@@H](O)[C@@H]1O | > 1000 | 748 | 1530 | 27 | – | –
NS(=O)(=O)OC[C@H]1C[C@@H](Nc2ncncc2C(=O)c2ccn(Cc3cccc(C(F)(F)F)c3)n2)C[C@@H]1O | > 1000 | 695 | 39 | 1.1 | – | –
NS(=O)(=O)OC[C@H]1C[C@@H](Nc2ncncc2C(=O)c2ccn(Cc3ccc(Cl)o3)n2)C[C@@H]1O | > 1000 | 435 | 33 | 1.1 | – | –
NS(=O)(=O)OC[C@H]1C[C@@H](Nc2ncncc2C(=O)c2ccn(Cc3cccc(F)c3)n2)C[C@@H]1O | > 1000 | 357 | 515 | 2.9 | – | –

From ChEMBL document CHEMBL4834402, “Discovery of TAK-981, a First-in-Class Inhibitor of SUMO-Activating Enzyme for the Treatment of Cancer” (J Med Chem, 2021)
